ChEMBL document CHEMBL4028918, “7-Phenoxy-Substituted 3,4-Dihydro-2H-1,2,4-benzothiadiazine 1,1-Dioxides as Positive Allosteric Modulators of α-Amino-3-hydroxy-5-methyl-4-isoxazolepropionic Acid (AMPA) Receptors with Nanomolar Potency” (J Med Chem, 2018)
Blank lines part the entries; values can stand above or below the compound they belong to. Active and inactive are the calls of the source. The calls are words filed in the database; no cut-off is given here.

Tests used:
[1] = target: Glutamate receptor 2 (Homo sapiens, UniProt P42262); experiment: Positive allosteric modulation of GluA2 (Q) flop isoform (unknown origin) expressed in HEK293 cells assessed as potentiation of glutamate-evoked calcium flux by fluo-4/AM dye-based fluorescence assay; type: cell-based
[2] = organism: Rattus norvegicus; experiment: Induction of dimerization of rat N-terminal His-tagged GluA2-LBD-N775S mutant expressed in Escherichia coli Origami B (DE3) assessed as intrinsic binding constant by small-angle X-ray scattering method
How it was run: (§1)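 1 μL modulator in DMSO was added to 29 μL protein. Samples were held at 4 °C and read on the CHESS G1 beamline, three replicates averaged, with buffer subtraction.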

[3] = organism: Rattus norvegicus; experiment: Induction of dimerization of rat N-terminal His-tagged GluA2-LBD-N775S mutant expressed in Escherichia coli Origami B (DE3) assessed as dimerization constant by small-angle X-ray scattering method; how it was run: as §1
[4] = organism: Rattus norvegicus; experiment: Induction of dimerization of rat N-terminal His-tagged/15N-labeled GluA2-LBD-N775S mutant expressed in Escherichia coli Origami B (DE3) at 90 uM by NMR spectroscopy

Glutamate receptor 2, sequence (P42262 whole entry, the tested form may be a part, canonical isoform): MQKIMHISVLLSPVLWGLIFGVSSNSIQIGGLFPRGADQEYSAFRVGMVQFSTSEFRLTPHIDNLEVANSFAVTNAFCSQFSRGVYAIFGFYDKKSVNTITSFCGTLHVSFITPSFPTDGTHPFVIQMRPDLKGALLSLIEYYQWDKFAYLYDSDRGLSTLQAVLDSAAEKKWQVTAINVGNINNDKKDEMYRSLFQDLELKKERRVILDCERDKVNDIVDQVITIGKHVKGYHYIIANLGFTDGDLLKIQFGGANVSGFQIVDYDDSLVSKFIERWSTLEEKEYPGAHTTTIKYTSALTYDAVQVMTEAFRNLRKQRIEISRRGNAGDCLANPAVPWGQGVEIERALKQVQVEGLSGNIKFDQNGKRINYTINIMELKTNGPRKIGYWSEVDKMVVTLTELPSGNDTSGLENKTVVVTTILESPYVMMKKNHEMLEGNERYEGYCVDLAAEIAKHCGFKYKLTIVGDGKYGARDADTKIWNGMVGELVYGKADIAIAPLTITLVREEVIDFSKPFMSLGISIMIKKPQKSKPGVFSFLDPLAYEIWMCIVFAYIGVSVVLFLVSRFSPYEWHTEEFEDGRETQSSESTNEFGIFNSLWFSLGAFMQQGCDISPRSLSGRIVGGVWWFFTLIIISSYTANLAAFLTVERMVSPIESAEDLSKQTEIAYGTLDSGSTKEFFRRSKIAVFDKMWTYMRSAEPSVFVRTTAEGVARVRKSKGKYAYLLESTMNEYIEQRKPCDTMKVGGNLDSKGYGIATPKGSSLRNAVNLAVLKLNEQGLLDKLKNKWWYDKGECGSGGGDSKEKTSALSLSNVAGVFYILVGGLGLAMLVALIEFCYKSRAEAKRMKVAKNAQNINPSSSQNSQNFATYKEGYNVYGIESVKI

Structure (SMILES): O=S1(=O)NCN(C2CC2)c2ccc(Oc3ccccc3)cc21
EC50 ([1]; read-out: EC50): 710 nM

Structure (SMILES): CC1N(C)c2ccc(Cl)cc2S(=O)(=O)N1C (stereo not drawn)
EC50 ([1]; read-out: EC50): 18700 nM

Structure (SMILES): Cc1cccc(Oc2ccc3c(c2)S(=O)(=O)NCN3C2CC2)c1
EC50 ([1]; read-out: EC50): 50 nM

Structure (SMILES): COc1ccccc1Oc1ccc2c(c1)S(=O)(=O)NCN2C1CC1
EC50 ([1]; read-out: EC50): 15600 nM

Structure (SMILES): COc1cccc(Oc2ccc3c(c2)S(=O)(=O)NCN3C)c1
EC50 ([1]; read-out: EC50): 370 nM

Structure (SMILES): CN1CNS(=O)(=O)c2cc(Oc3ccccc3)ccc21
EC50 ([1]; read-out: EC50): 7620 nM

Structure (SMILES): COc1ccccc1Oc1ccc2c(c1)S(=O)(=O)NCN2C
EC50 ([1]; read-out: EC50): > 10000 nM

Structure (SMILES): Cc1ccc(Oc2ccc3c(c2)S(=O)(=O)NCN3C2CC2)cc1
EC50 ([1]; read-out: EC50): 3190 nM

Structure (SMILES): COc1ccc(Oc2ccc3c(c2)S(=O)(=O)NCN3C)cc1
EC50 ([1]; read-out: EC50): 5900 nM

Structure (SMILES): Cc1cccc(Oc2ccc3c(c2)S(=O)(=O)NCN3C)c1
EC50 ([1]; read-out: EC50): 390 nM

Now from value to compound:

K [2]: 9 ×10⁻⁷ M | EC50 ([1]; read-out: EC50): 810 nM
Structure (SMILES): O=S1(=O)NCN(C2CC2)c2ccc(F)cc21

EC50 ([1]; read-out: EC50): 1820 nM
Structure (SMILES): COc1ccc(Oc2ccc3c(c2)S(=O)(=O)NCN3C2CC2)cc1

EC50 ([1]; read-out: EC50): 450 nM
Structure (SMILES): N#Cc1cccc(Oc2ccc3c(c2)S(=O)(=O)NCN3C2CC2)c1

EC50 ([1]; read-out: EC50): 950 nM
Structure (SMILES): Cc1ccc(Oc2ccc3c(c2)S(=O)(=O)NCN3C)cc1

K [2]: 2 ×10⁻⁶ M | EC50 ([1]; read-out: EC50): 20400 nM
Structure (SMILES): O=S1(=O)NCN(CCF)c2ccc(Cl)cc21

K [3]: 32 mM | K [2]: 5 ×10⁻¹¹ M | Activity [4]: Active | EC50 ([1]; read-out: EC50): 2 nM
Structure (SMILES): COc1cccc(Oc2ccc3c(c2)S(=O)(=O)NCN3C2CC2)c1

EC50 ([1]; read-out: EC50): 15600 nM
Structure (SMILES): Cc1ccccc1Oc1ccc2c(c1)S(=O)(=O)NCN2C1CC1

EC50 ([1]; read-out: pEC50 (converted)): > 10000 nM
Structure (SMILES): Cc1ccccc1Oc1ccc2c(c1)S(=O)(=O)NCN2C
